From ChEMBL document CHEMBL1142735, “Discovery of a new series of centrally active tricyclic isoxazoles combining serotonin (5-HT) reuptake inhibition with alpha2-adrenoceptor blocking activity” (J Med Chem, 2005) come the findings set out here.

One assay has as its target T1, D(4) dopamine receptor (Homo sapiens, UniProt P21917).
T1 sequence (P21917 whole entry): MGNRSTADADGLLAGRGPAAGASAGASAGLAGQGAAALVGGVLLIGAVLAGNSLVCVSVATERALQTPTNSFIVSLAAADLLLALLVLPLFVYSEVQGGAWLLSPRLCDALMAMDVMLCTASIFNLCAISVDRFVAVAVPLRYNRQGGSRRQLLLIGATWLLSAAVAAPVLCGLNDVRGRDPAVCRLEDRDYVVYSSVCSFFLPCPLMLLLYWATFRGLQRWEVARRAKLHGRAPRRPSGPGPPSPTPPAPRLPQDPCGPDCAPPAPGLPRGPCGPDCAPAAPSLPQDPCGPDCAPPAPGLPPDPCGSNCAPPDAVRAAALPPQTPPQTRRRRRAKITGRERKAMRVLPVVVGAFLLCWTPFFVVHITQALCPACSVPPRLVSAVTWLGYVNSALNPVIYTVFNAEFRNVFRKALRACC
Put plainly: Inhibition of [3H]spiperone binding to Dopamine receptor D4. A digest of the protocol:
(§1)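 Radioligand competition binding on membranes from cell lines carrying the human target, incubated with the labelled ligand under optimized conditions. Separation by filtration, except α1A and D3, which used scintillation proximity assay.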

The next assay addresses Histamine H1 receptor (Homo sapiens, UniProt P35367). Put plainly: Inhibition of [3H]pyrilamine binding to Histamine H1 receptor. A digest of the protocol:
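Radioligand competition on membranes from a cell line transfected with the human target, incubated under optimized conditions. Stopped by rapid filtration. Ki by Cheng-Prusoff.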

The target of assay [1] is T2, 5-hydroxytryptamine receptor 2C (Homo sapiens, UniProt P28335).
T2 sequence (P28335 whole entry): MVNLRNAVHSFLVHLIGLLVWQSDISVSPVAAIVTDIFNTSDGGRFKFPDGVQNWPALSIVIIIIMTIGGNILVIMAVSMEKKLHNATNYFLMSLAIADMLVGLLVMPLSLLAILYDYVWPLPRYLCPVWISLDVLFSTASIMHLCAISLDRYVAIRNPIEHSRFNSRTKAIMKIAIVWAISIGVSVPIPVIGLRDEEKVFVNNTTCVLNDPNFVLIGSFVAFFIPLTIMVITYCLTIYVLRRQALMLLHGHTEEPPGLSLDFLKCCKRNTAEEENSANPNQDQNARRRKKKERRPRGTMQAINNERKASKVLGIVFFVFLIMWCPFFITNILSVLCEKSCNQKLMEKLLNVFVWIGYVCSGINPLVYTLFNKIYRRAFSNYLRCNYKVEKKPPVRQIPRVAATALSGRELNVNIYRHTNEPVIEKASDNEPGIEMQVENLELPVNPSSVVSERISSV
The assay is described as follows: Inhibition of [3H]- mesulergine binding to 5-hydroxytryptamine 2C receptor. In outline: as §1

The next assay addresses D(2) dopamine receptor (Homo sapiens, UniProt P14416). The assay is described as follows: Inhibition of [3H]spiperone binding to Dopamine receptor D2. A digest of the protocol:
as §1

Assay [2] addresses T3, Adrenergic receptor alpha-1 (Homo sapiens, UniProt P35348+P25100+P35368).
T3 sequence (P35348 whole entry): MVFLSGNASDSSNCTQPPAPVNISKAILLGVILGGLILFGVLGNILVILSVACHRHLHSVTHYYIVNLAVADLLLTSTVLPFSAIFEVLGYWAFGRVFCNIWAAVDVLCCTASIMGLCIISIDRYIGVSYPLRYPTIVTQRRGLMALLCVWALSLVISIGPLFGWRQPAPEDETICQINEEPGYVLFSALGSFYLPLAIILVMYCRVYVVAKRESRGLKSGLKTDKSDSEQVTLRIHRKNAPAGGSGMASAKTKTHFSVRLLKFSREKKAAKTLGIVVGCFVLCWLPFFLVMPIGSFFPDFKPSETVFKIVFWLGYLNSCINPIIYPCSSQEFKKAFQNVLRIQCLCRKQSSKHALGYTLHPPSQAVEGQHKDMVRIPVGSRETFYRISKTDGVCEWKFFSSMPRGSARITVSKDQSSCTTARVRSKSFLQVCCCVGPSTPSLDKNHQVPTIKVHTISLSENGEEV
T3 sequence (P25100 whole entry): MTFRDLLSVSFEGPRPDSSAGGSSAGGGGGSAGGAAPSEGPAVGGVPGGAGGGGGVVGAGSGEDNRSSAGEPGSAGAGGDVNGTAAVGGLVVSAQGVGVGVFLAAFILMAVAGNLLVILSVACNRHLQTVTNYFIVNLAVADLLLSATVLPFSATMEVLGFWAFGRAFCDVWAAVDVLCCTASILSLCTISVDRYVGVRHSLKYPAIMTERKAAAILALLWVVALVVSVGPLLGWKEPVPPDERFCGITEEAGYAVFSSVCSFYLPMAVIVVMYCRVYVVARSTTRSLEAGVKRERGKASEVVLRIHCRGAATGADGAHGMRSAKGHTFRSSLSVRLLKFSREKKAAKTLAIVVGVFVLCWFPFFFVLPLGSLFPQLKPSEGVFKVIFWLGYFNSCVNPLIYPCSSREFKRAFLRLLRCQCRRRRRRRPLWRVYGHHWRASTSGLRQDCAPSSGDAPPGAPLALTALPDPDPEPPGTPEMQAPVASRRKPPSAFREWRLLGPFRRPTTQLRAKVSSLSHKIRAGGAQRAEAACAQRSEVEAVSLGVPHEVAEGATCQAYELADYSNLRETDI
T3 sequence (P35368 whole entry): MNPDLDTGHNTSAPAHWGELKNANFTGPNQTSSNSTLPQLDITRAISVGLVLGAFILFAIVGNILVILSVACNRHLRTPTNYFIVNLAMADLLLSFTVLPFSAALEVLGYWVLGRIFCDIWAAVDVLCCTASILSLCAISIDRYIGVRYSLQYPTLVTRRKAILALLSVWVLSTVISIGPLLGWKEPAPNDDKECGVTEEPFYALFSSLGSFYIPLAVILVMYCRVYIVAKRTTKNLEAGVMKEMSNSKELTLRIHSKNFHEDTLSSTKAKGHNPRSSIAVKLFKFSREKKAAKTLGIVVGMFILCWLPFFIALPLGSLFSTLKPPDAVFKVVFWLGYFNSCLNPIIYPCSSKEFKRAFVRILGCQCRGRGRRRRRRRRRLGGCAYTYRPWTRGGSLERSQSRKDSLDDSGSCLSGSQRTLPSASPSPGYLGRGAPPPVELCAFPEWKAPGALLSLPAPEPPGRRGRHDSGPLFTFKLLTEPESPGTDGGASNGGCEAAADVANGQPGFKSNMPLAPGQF
Put plainly: Inhibition of [3H]- prazosin binding to alpha-1 adrenergic receptor. Type of assay: protein assay. A digest of the protocol:
as §1

In assay [3] the target is Sodium-dependent dopamine transporter (Rattus norvegicus, UniProt P23977). Put plainly: Inhibition of [3H]WIN-35428 binding to Dopamine transporter of rat striatum. The class given is tissue-based. A digest of the protocol: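 Competition binding using rat striatum membranes incubated with the radioligand under optimized conditions, separated by filtration.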
The next assay deals with Rattus norvegicus. Put plainly: Effective dose for antagonism ofpCA-Induced excitation was determined by oral administration. The class given is functional. A digest of the protocol:
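Oral pretreatment of overnight-fasted male Wistar rats (200-250 g), then medetomidine 0.10 mg/kg iv (reversal means no loss of righting) or pCA 5 mg/kg sc (excitation scored 0-3 over 15 min from 45 min after pCA; inhibition means score <2). Doses taken from a geometric series.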

Each structure is given as a SMILES string.

Chain of D(2) dopamine receptor (P14416 whole entry): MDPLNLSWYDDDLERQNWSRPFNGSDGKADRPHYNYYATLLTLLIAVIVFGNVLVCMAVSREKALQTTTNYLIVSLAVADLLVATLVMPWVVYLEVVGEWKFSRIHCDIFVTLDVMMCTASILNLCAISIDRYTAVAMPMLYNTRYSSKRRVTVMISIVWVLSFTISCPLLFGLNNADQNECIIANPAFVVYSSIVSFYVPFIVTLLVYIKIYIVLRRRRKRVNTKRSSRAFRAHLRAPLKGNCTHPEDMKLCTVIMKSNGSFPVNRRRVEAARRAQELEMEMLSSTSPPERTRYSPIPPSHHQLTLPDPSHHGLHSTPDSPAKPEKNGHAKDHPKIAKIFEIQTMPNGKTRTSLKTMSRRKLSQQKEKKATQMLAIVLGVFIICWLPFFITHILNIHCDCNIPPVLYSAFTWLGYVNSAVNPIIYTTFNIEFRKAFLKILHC
Chain of Histamine H1 receptor (P35367 whole entry): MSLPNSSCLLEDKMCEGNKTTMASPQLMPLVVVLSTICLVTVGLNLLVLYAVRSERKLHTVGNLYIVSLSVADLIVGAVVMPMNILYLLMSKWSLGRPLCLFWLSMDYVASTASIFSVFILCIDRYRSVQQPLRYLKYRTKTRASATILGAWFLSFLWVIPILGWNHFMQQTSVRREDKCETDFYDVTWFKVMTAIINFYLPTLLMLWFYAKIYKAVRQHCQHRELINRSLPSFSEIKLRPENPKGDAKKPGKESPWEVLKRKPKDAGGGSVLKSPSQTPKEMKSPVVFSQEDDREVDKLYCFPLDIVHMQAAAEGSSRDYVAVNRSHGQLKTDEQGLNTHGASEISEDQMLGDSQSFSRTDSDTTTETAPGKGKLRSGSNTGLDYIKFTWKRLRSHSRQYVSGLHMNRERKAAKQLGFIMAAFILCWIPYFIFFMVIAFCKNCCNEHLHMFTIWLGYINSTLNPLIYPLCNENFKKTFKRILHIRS
Chain of Sodium-dependent dopamine transporter (P23977 whole entry): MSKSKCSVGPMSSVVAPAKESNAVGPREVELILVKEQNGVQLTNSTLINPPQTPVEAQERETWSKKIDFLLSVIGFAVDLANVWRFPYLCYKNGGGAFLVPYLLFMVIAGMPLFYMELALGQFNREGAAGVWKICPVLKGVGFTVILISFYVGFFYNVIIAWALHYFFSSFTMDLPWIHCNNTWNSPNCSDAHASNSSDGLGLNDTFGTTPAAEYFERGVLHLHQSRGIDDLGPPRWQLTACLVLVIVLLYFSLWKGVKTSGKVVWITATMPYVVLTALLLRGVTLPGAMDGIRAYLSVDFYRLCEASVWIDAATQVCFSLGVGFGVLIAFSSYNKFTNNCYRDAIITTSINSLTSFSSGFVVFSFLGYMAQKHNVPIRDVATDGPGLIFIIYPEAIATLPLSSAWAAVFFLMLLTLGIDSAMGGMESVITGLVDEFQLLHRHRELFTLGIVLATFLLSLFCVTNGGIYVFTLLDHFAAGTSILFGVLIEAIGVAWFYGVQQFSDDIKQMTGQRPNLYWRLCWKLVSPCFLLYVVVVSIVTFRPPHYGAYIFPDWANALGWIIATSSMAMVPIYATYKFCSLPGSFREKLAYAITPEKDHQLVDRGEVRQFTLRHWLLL

Broadly, the Ki is the equilibrium dissociation constant of an inhibitor or competing ligand from its target. Low values mean higher affinity, high ones lower affinity. The ED50 is the midpoint of the dose-response relation. A low value points to an effect at a small dose. Consider `COc1cc2c(cc1OC)C1=NO[C@@H](CN3CCN(C/C=C/c4ccccc4)CC3)[C@@H]1CO2`, for which the Ki on D(4) dopamine receptor is more than 1000 nM; at Histamine H1 receptor it was more than 1000 nM; in assay [1] it was more than 1000 nM; on D(2) dopamine receptor, 959 nM; in assay [2], more than 1000 nM; in assay [3], 515 nM. The same molecule displayed a median effective dose (ED50) in the assay with Rattus norvegicus of 5 mg/kg.

For the molecule `COc1cc2c(cc1OC)C1=NO[C@@H](CN3CCN(C/C=C(\C)c4ccccc4)CC3)[C@@H]1CO2`, the Ki was more than 1000 nM on D(4) dopamine receptor; more than 1000 nM on Histamine H1 receptor; more than 1000 nM in assay [1]; more than 1000 nM at D(2) dopamine receptor; more than 1000 nM in assay [2]; 368 nM in assay [3]. The molecule also showed an ED50 with Rattus norvegicus not below 2.5 mg/kg.

`COc1cc2c(cc1OC)C1=NO[C@@H](CN3CCN(C/C(C)=C/c4ccccc4)CC3)[C@@H]1CO2`: the Ki on D(4) dopamine receptor is more than 1000 nM; at Histamine H1 receptor, 113 nM; in assay [1], more than 1000 nM; on D(2) dopamine receptor, 230 nM; in assay [2] it was 380 nM; in assay [3], more than 1000 nM.

For `COc1cc2c(cc1OC)C1=NO[C@@H](CN3CCN(Cc4ccc5ccccc5c4)CC3)[C@@H]1CO2`, the Ki at D(4) dopamine receptor was more than 1000 nM; at Histamine H1 receptor, 460 nM; in assay [1] it was more than 1000 nM; at D(2) dopamine receptor, more than 1000 nM; in assay [2], more than 1000 nM; in assay [3], 246 nM. The same molecule registered an ED50 in the assay with Rattus norvegicus of 5 mg/kg.
